Test system: not listed separately
Experiment: Inhibition of Influenza A virus (A/chicken/Hebei/LZF/ 2014(H5N2)) group-2 Neuraminidase N2 preincubated for 10 mins followed by MUNANA substrate addition and measured after 40 to 60 mins by fluorescence method
Conditions: not given
Outline: (§1)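 Virus-derived NA was preincubated 10 min at 37°C with compound in MES buffer. Fluorogenic substrate was added and the reaction run for 40–60 min at 37°C, then stopped with glycine/NaOH. Fluorescence was read at ex 365 / em 460 nm with substrate blanks subtracted. IC50 was taken from percent-inhibition dose-response curves and reported as mean ± SD of three experiments.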

| Compound | IC50 |
| --- | --- |
| CCC(CC)O[C@@H]1C=C(C(=O)O)C[C@H](NCc2ccc(-c3ccccc3)s2)[C@H]1NC(C)=O | 1.1 µM |
| CCC(CC)O[C@@H]1C=C(C(=O)O)C[C@H](NCc2ccc(-c3ccsc3)cc2)[C@H]1NC(C)=O | 1.44 µM |
| CCC(CC)O[C@@H]1C=C(C(=O)O)C[C@H](NCc2cccc(-c3ccccc3)c2)[C@H]1NC(C)=O | 13.7 µM |
| CCC(CC)O[C@@H]1C=C(C(=O)O)C[C@H](NCc2ccc(-c3nccs3)cc2)[C@H]1NC(C)=O | 7.88 µM |

Test system: Influenza A virus
Experiment: Antiviral activity against Influenza A virus (A/Duck/Guangdong/674/2014 (H5N6)) group-2 infected in chicken embryo fibroblast assessed as reduction in viral infection preincubated for 1 hrs followed by fibroblast infection and measured after 72 hrs by hemagglutination titre method
Format: functional, organism-based
Conditions: not given

| Compound | IC50 |
| --- | --- |
| CCC(CC)O[C@@H]1C=C(C(=O)O)C[C@H](NC(=O)/C=C/c2ccccc2)[C@H]1NC(C)=O | > 10 µM |
| CCC(CC)O[C@@H]1C=C(C(=O)O)C[C@H](NCc2ccc(C#N)cc2)[C@H]1NC(C)=O | > 10 µM |
| CCC(CC)O[C@@H]1C=C(C(=O)O)C[C@H](NCc2ncc(-c3ccccc3)s2)[C@H]1NC(C)=O | 4.29 µM |
| CCC(CC)O[C@@H]1C=C(C(=O)O)C[C@H](NS(=O)(=O)c2ccc(Cl)cc2)[C@H]1NC(C)=O | > 10 µM |
| CCC(CC)O[C@@H]1C=C(C(=O)O)C[C@H](NCc2ccc(-c3ccccc3)s2)[C@H]1NC(C)=O | 3.02 µM |
| CCC(CC)O[C@@H]1C=C(C(=O)O)C[C@H](NCc2ccc(-c3ccsc3)cc2)[C@H]1NC(C)=O | 5.5 µM |
| CCC(CC)O[C@@H]1C=C(C(=O)O)C[C@H](NCc2cccc(-c3ccccc3)c2)[C@H]1NC(C)=O | 4.49 µM |
| CCC(CC)O[C@@H]1C=C(C(=O)O)C[C@H](NCc2ccc(-c3nccs3)cc2)[C@H]1NC(C)=O | 3.23 µM |

Test system: Influenza A virus
Experiment: Antiviral activity against Influenza A virus (A/goose/Guangdong/SH7/2013(H5N1)) group-1 infected in chicken embryo fibroblast assessed as reduction in viral infection preincubated for 1 hrs followed by fibroblast infection and measured after 72 hrs by hemagglutination titre method
Format: functional, organism-based
Conditions: not given

| Compound | IC50 |
| --- | --- |
| CCC(CC)O[C@@H]1C=C(C(=O)O)C[C@H](NC(=O)/C=C/c2ccccc2)[C@H]1NC(C)=O | > 10 µM |
| CCC(CC)O[C@@H]1C=C(C(=O)O)C[C@H](NCc2ccc(C#N)cc2)[C@H]1NC(C)=O | > 10 µM |
| CCC(CC)O[C@@H]1C=C(C(=O)O)C[C@H](NCc2ncc(-c3ccccc3)s2)[C@H]1NC(C)=O | > 10 µM |
| CCC(CC)O[C@@H]1C=C(C(=O)O)C[C@H](NS(=O)(=O)c2ccc(Cl)cc2)[C@H]1NC(C)=O | > 10 µM |
| CCC(CC)O[C@@H]1C=C(C(=O)O)C[C@H](NCc2ccc(-c3ccccc3)s2)[C@H]1NC(C)=O | 1.59 µM |
| CCC(CC)O[C@@H]1C=C(C(=O)O)C[C@H](NCc2cccc(-c3ccccc3)c2)[C@H]1NC(C)=O | 0.84 µM |
| CCC(CC)O[C@@H]1C=C(C(=O)O)C[C@H](NCc2ccc(-c3nccs3)cc2)[C@H]1NC(C)=O | > 10 µM |

Test system: Influenza A virus
Experiment: Antiviral activity against Influenza A virus (A/chicken/Hebei/LZF/ 2014(H5N2)) group-2 infected in chicken embryo fibroblast assessed as reduction in viral infection preincubated for 1 hrs followed by fibroblast infection and measured after 72 hrs by hemagglutination titre method
Format: functional, organism-based
Conditions: not given

| Compound | IC50 |
| --- | --- |
| CCC(CC)O[C@@H]1C=C(C(=O)O)C[C@H](NC(=O)/C=C/c2ccccc2)[C@H]1NC(C)=O | > 10 µM |
| CCC(CC)O[C@@H]1C=C(C(=O)O)C[C@H](NCc2ncc(-c3ccccc3)s2)[C@H]1NC(C)=O | 0.41 µM |
| CCC(CC)O[C@@H]1C=C(C(=O)O)C[C@H](NS(=O)(=O)c2ccc(Cl)cc2)[C@H]1NC(C)=O | > 10 µM |
| CCC(CC)O[C@@H]1C=C(C(=O)O)C[C@H](NCc2ccc(-c3ccccc3)s2)[C@H]1NC(C)=O | 0.12 µM |
| CCC(CC)O[C@@H]1C=C(C(=O)O)C[C@H](NCc2ccc(-c3ccsc3)cc2)[C@H]1NC(C)=O | 0.1 µM |
| CCC(CC)O[C@@H]1C=C(C(=O)O)C[C@H](NCc2cccc(-c3ccccc3)c2)[C@H]1NC(C)=O | 0.23 µM |
| CCC(CC)O[C@@H]1C=C(C(=O)O)C[C@H](NCc2ccc(-c3nccs3)cc2)[C@H]1NC(C)=O | 0.2 µM |

Test system: not listed separately
Experiment: Inhibition of Influenza A virus (A/goose/Jiangsu/1306/2014 (H5N8)) group-1 Neuraminidase N8 preincubated for 10 mins followed by MUNANA substrate addition and measured after 40 to 60 mins by fluorescence method
Conditions: not given
Outline: as §1

| Compound | IC50 |
| --- | --- |
| CCC(CC)O[C@@H]1C=C(C(=O)O)C[C@H](NCc2ccc(-c3ccccc3)s2)[C@H]1NC(C)=O | 0.0901 µM |
| CCC(CC)O[C@@H]1C=C(C(=O)O)C[C@H](NCc2ccc(-c3ccsc3)cc2)[C@H]1NC(C)=O | 0.0781 µM |
| CCC(CC)O[C@@H]1C=C(C(=O)O)C[C@H](NCc2cccc(-c3ccccc3)c2)[C@H]1NC(C)=O | 0.0831 µM |
| CCC(CC)O[C@@H]1C=C(C(=O)O)C[C@H](NCc2ccc(-c3nccs3)cc2)[C@H]1NC(C)=O | 0.109 µM |

Test system: not listed separately
Experiment: Cytotoxicity against chicken embryo fibroblast assessed as reduction in cell viability after 48 hrs by CCK8 assay
Design: species or system Gallus gallus
Conditions: chicken embryo fibroblasts
Outline: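 Chicken embryo fibroblasts (1×10^5 cells/mL) were cultured 24 h at 37°C, 5% CO2, washed with serum-free DMEM, then exposed to 2-fold serial compound dilutions in 1% FBS DMEM for 48 h. CCK-8 in 1% FBS DMEM was added for 90 min and absorbance read at 450 nm. CC50 was obtained by curve fitting. Blank and cell controls were included.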

| Compound | CC50 at 48 h |
| --- | --- |
| CCC(CC)O[C@@H]1C=C(C(=O)O)C[C@H](NC(=O)/C=C/c2ccccc2)[C@H]1NC(C)=O | > 200 µM |
| CCC(CC)O[C@@H]1C=C(C(=O)O)C[C@H](NCc2ccc(C#N)cc2)[C@H]1NC(C)=O | > 200 µM |
| CCC(CC)O[C@@H]1C=C(C(=O)O)C[C@H](NCc2ncc(-c3ccccc3)s2)[C@H]1NC(C)=O | > 200 µM |
| CCC(CC)O[C@@H]1C=C(C(=O)O)C[C@H](NS(=O)(=O)c2ccc(Cl)cc2)[C@H]1NC(C)=O | > 200 µM |
| CCC(CC)O[C@@H]1C=C(C(=O)O)C[C@H](NCc2ccc(-c3ccccc3)s2)[C@H]1NC(C)=O | > 200 µM |
| CCC(CC)O[C@@H]1C=C(C(=O)O)C[C@H](NCc2ccc(-c3ccsc3)cc2)[C@H]1NC(C)=O | > 200 µM |
| CCC(CC)O[C@@H]1C=C(C(=O)O)C[C@H](NCc2cccc(-c3ccccc3)c2)[C@H]1NC(C)=O | > 200 µM |
| CCC(CC)O[C@@H]1C=C(C(=O)O)C[C@H](NCc2ccc(-c3nccs3)cc2)[C@H]1NC(C)=O | > 200 µM |

Test system: not listed separately
Experiment: Inhibition of Influenza A virus (A/goose/Guangdong/SH7/2013(H5N1)) group-1 Neuraminidase N1 preincubated for 10 mins followed by MUNANA substrate addition and measured after 40 to 60 mins by fluorescence method
Conditions: not given
Outline: as §1

| Compound | IC50 |
| --- | --- |
| CCC(CC)O[C@@H]1C=C(C(=O)O)C[C@H](NCc2ccc(-c3ccccc3)s2)[C@H]1NC(C)=O | 0.264 µM |
| CCC(CC)O[C@@H]1C=C(C(=O)O)C[C@H](NCc2ccc(-c3ccsc3)cc2)[C@H]1NC(C)=O | 0.118 µM |
| CCC(CC)O[C@@H]1C=C(C(=O)O)C[C@H](NCc2cccc(-c3ccccc3)c2)[C@H]1NC(C)=O | 0.054 µM |
| CCC(CC)O[C@@H]1C=C(C(=O)O)C[C@H](NCc2ccc(-c3nccs3)cc2)[C@H]1NC(C)=O | 0.392 µM |

Test system: Influenza A virus
Experiment: Antiviral activity against Influenza A virus (A/goose/Jiangsu/1306/2014 (H5N8)) group-1 infected in chicken embryo fibroblast assessed as reduction in viral infection preincubated for 1 hrs followed by fibroblast infection and measured after 72 hrs by hemagglutination titre method
Format: functional, organism-based
Conditions: not given

| Compound | IC50 |
| --- | --- |
| CCC(CC)O[C@@H]1C=C(C(=O)O)C[C@H](NC(=O)/C=C/c2ccccc2)[C@H]1NC(C)=O | 5.32 µM |
| CCC(CC)O[C@@H]1C=C(C(=O)O)C[C@H](NCc2ccc(C#N)cc2)[C@H]1NC(C)=O | 0.68 µM |
| CCC(CC)O[C@@H]1C=C(C(=O)O)C[C@H](NCc2ncc(-c3ccccc3)s2)[C@H]1NC(C)=O | 0.49 µM |
| CCC(CC)O[C@@H]1C=C(C(=O)O)C[C@H](NS(=O)(=O)c2ccc(Cl)cc2)[C@H]1NC(C)=O | 4.76 µM |
| CCC(CC)O[C@@H]1C=C(C(=O)O)C[C@H](NCc2ccc(-c3ccccc3)s2)[C@H]1NC(C)=O | 0.098 µM |
| CCC(CC)O[C@@H]1C=C(C(=O)O)C[C@H](NCc2ccc(-c3ccsc3)cc2)[C@H]1NC(C)=O | 0.051 µM |
| CCC(CC)O[C@@H]1C=C(C(=O)O)C[C@H](NCc2cccc(-c3ccccc3)c2)[C@H]1NC(C)=O | 0.65 µM |
| CCC(CC)O[C@@H]1C=C(C(=O)O)C[C@H](NCc2ccc(-c3nccs3)cc2)[C@H]1NC(C)=O | 0.059 µM |

Test system: not listed separately
Experiment: Inhibition of Influenza A virus (A/Duck/Guangdong/674/2014 (H5N6)) group-2 Neuraminidase N6 preincubated for 10 mins followed by MUNANA substrate addition and measured after 40 to 60 mins by fluorescence method
Conditions: not given
Outline: as §1

| Compound | IC50 |
| --- | --- |
| CCC(CC)O[C@@H]1C=C(C(=O)O)C[C@H](NCc2ccc(-c3ccccc3)s2)[C@H]1NC(C)=O | 1.74 µM |
| CCC(CC)O[C@@H]1C=C(C(=O)O)C[C@H](NCc2ccc(-c3ccsc3)cc2)[C@H]1NC(C)=O | 34.5 µM |
| CCC(CC)O[C@@H]1C=C(C(=O)O)C[C@H](NCc2cccc(-c3ccccc3)c2)[C@H]1NC(C)=O | 39.1 µM |
| CCC(CC)O[C@@H]1C=C(C(=O)O)C[C@H](NCc2ccc(-c3nccs3)cc2)[C@H]1NC(C)=O | 9.6 µM |

From ChEMBL document CHEMBL4765273 (Eur J Med Chem, 2020)
